Data set [1] is described as follows: folding enthalpy; higher = less favourable; fluorescence melt of hairpins on a sequencing array, two-state fit. The settings on record: sodium 0.088 M. The essentials: (§1)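 Cy3 fluorescence of library hairpins on a sequenced MiSeq flow cell, with annealed Cy3 and quencher oligos, was imaged in 50 mM Na-HEPES pH 8.0, 25 mM NaCl in 2.5 °C steps up to 60 °C. Signals were normalised to pre-quench Cy3 and to control variants. Melting temperature and folding enthalpy came from bootstrapped two-state fits, inverse-variance combined over four replicates. Fitted temperatures were raised by 9.35 °C to match UV melts.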

The nature of data set [2]: melting temperature; fluorescence melt of hairpins on a sequencing array, two-state fit, raised by 9.35 °C to match UV melts. The note with it: sodium 0.088 M. Summed up:
as §1

Consider GGTAAACGAAAGTTAACC (((.(((....))).))), for which, in data set [1], the folding enthalpy is -30.5 kcal/mol. In data set [2], the Tm was 43.2 °C.
Turning to GGTAAAGCGAAAGCTACC (((..(((....)))))), the folding enthalpy in data set [1] was -19 kcal/mol. For the same sequence, the Tm in data set [2] was found to be 44.8 °C.
As to GGTAAAGGAAACCTTACC (((((.(....).))))), the folding enthalpy in data set [1] is -22 kcal/mol. The Tm in data set [2] was determined as 35.5 °C.
Take GGTAAAGGAAACTTTACC (((((((....))))))): the folding enthalpy in data set [1] is -47.8 kcal/mol. The Tm in data set [2] worked out at 52.1 °C.
As for GGTAACGAAAGTTCAACC ((((((....)))..))), in data set [1], the folding enthalpy is -11 kcal/mol. Further, in data set [2], the Tm was found to be 27.7 °C.
The like results for GGTAACGAAAGTTGACC ((((((....))).))) were, in that order, -20.6 kcal/mol and 39.2 °C.
Regarding GGTAACGAAAGTTGTACC ((((((....)))..))), the folding enthalpy in data set [1] was -17.5 kcal/mol. Besides, the Tm in data set [2] is 34.8 °C.
In the case of GGTAACGCGAAAGCGACC (((..(((....)))))), the folding enthalpy in data set [1] was -14.1 kcal/mol. Also, the Tm in data set [2] amounted to 40.9 °C.
Turning to GGTAACGGAAACATTACC (((((.(....).))))), the folding enthalpy in data set [1] was -21.2 kcal/mol. For the same sequence, the Tm in data set [2] turned out to be 31.5 °C.
As to GGTAACGGAAACGCTACC ((((.((....)).)))), the folding enthalpy in data set [1] was -29.7 kcal/mol. For the same sequence, the Tm in data set [2] is 43.7 °C.
For the sequence GGTAAGAAATTACC (((((....))))), in data set [1], the folding enthalpy is -16 kcal/mol. For the same sequence, in data set [2], the Tm was determined as 34.3 °C.
In the case of GGTAAGCGAAAGCTACC (((.(((....)))))), in data set [1], the folding enthalpy was -26.7 kcal/mol. Also, the Tm in data set [2] turned out to be 55 °C.
With GGTAAGGGAAACCTCACC (((.(((....))).))), in data set [1], the folding enthalpy was -21.9 kcal/mol. In addition, the Tm in data set [2] came out at 34.7 °C.
The matching figures for GGTAATCGAAAGATGACC (((.(((....))).))): -33.9 kcal/mol and 47.5 °C.
The matching figures for GGTAATGGAAACACTACC ((((.((....)).)))): -15.4 kcal/mol and 30.1 °C.
Take GGTACCGAAAGGTAAACC ((((((....)))..))): the folding enthalpy in data set [1] is -16.2 kcal/mol. Further, the Tm in data set [2] is 40.5 °C.
With GGTACCGAAAGGTACACC ((((((....)))..))), the folding enthalpy in data set [1] is -9.32 kcal/mol. Also, the Tm in data set [2] was found to be 51.7 °C.
On to GGTACCGAAAGGTTAACC ((((((....)))..))), for which the folding enthalpy in data set [1] is -17.3 kcal/mol. Also, the Tm in data set [2] stood at 38.6 °C.
Consider GGTACCGAAAGGTTCACC ((((((....)))..))), for which the folding enthalpy in data set [1] was -13.6 kcal/mol. For the same sequence, the Tm in data set [2] came out at 34.4 °C.
GGTACCGGAAACGGCACC (((.(((....))).))): the folding enthalpy in data set [1] is -29.9 kcal/mol. Further, the Tm in data set [2] is 52.5 °C.
On to GGTACGGGAAACCATACC ((((.((....)).)))), for which the folding enthalpy in data set [1] was -28.2 kcal/mol. In addition, the Tm in data set [2] worked out at 36.7 °C.
The matching figures for GGTACGGGAAACCGCACC (((.(((....))).))): -28.6 kcal/mol and 50.5 °C.
On to GGTAGACGAAAGTCAACC (((.(((....))).))), for which the folding enthalpy in data set [1] is -26.3 kcal/mol. Further, the Tm in data set [2] came to 51.5 °C.
As for GGTAGACGAAAGTCACC (((.(((....)))))), in data set [1], the folding enthalpy was -23.6 kcal/mol. Besides, in data set [2], the Tm came to 50.8 °C.
GGTAGACGAAAGTCGACC (((.(((....))).))): the folding enthalpy in data set [1] was -39.1 kcal/mol. In data set [2], the Tm came to 58.1 °C.
For GGTAGATCGAAAGATACC (((..(((....)))))), the folding enthalpy in data set [1] is -19 kcal/mol. In addition, in data set [2], the Tm amounted to 33.1 °C.
The matching figures for GGTAGCCGAAAGGCACC (((.(((....)))))): -18.7 kcal/mol and 57.5 °C.
On to GGTAGCGAAAGCTAGACC ((((((....)))..))), for which the folding enthalpy in data set [1] was -14.3 kcal/mol. The Tm in data set [2] was found to be 40.1 °C.
As to GGTAGCGAAAGCTCACC ((((((....))).))), in data set [1], the folding enthalpy was -16.8 kcal/mol. For the same sequence, the Tm in data set [2] turned out to be 48.2 °C.
GGTAGCGAAAGCTCGACC ((((((....)))..))): in data set [1], the folding enthalpy is -15.1 kcal/mol. In addition, the Tm in data set [2] was 34.6 °C.
As for GGTAGCGAAAGCTTCACC ((((((....)))..))), the folding enthalpy in data set [1] is -13.8 kcal/mol. For the same sequence, the Tm in data set [2] came to 34.4 °C.
Regarding GGTAGCTCGAAAGAGACC (((..(((....)))))), the folding enthalpy in data set [1] is -11.7 kcal/mol. Moreover, the Tm in data set [2] amounted to 28.3 °C.
GGTAGGCGAAAGCCCACC (((.(((....))).))): the folding enthalpy in data set [1] was -17.1 kcal/mol. The Tm in data set [2] worked out at 51.9 °C.
GGTAGGGAAACCTACC ((((((....)))))): the folding enthalpy in data set [1] is -38.5 kcal/mol. Moreover, in data set [2], the Tm stood at 54.6 °C.
In the case of GGTAGGGGAAACCCTGCC ((.((((....)))).)), the folding enthalpy in data set [1] is -39.5 kcal/mol. Further, the Tm in data set [2] was 53.6 °C.
GGTAGTCGAAAGACCACC (((.(((....))).))): the folding enthalpy in data set [1] is -24.7 kcal/mol. Besides, the Tm in data set [2] was determined as 45.7 °C.
Regarding GGTATAGAAATATACC ((((((....)))))), the folding enthalpy in data set [1] is -26.4 kcal/mol. In data set [2], the Tm is 41.9 °C.
